Measurements published in ChEMBL document CHEMBL4402562, “Discovery of Novel Peptidomimetic Boronate ClpP Inhibitors with Noncanonical Enzyme Mechanism as Potent Virulence Blockers in Vitro and in Vivo” (J Med Chem, 2020).
Active and inactive are the calls of the source. No cut-off for these calls is given here.

Experiments:
[1] = Toxicity in BALB/c mouse model of skin abscess infected with methicillin-resistant Staphylococcus aureus ATCC 33591 assessed as effect on albumin levels at 1.5 to 3 mg/kg injected into shaved area of skin once daily for 4 days; assay type: organism-based; details: in vivo, other, 96 h
How it was run: (§1)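 Infected BALB/c mice (n=5/group) dosed 1.5 or 3 mg/kg into the infected skin once daily for 4 days; blood collected on day 4 and day 14, centrifuged 3,500 rpm 15 min, serum biochemistry analysed.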

[2] = Toxicity in BALB/c mouse model of skin abscess infected with methicillin-resistant Staphylococcus aureus ATCC 33591 assessed as increase in direct bilirubin levels at 1.5 to 3 mg/kg injected into shaved area of skin once daily for 4 days measured on day 14; assay type: organism-based; details: in vivo, other, 96 h; how it was run: as §1
Staphylococcus aureus [3] = assay: (§2) Antivirulence activity against methicillin-resistant Staphylococcus aureus ATCC 33591 infected in BALB/c mouse model of skin abscess assessed as reduction in spleen histopathological changes at 1.5 to 3 mg/kg injected into shaved area of skin once daily for 4 days measured after 12 hrs post last dose by hematoxylin and eosin staining based optical microscopy; assay type: functional, organism-based
How it was run: (§3)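 Same MRSA ATCC 33591 skin-abscess model in female BALB/c mice (n=5/group), 40 µL compound at 1.5 or 3 mg/kg injected into the infected shaved skin once daily for 4 days. On day 4 infected skin and heart, liver, spleen, lung, kidney fixed in 4% paraformaldehyde, embedded, sectioned, H&E stained and examined by microscopy; PBS-treated uninfected and vehicle controls.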

[4] = Toxicity in BALB/c mouse model of skin abscess infected with methicillin-resistant Staphylococcus aureus ATCC 33591 assessed as increase in AST levels at 1.5 to 3 mg/kg injected into shaved area of skin once daily for 4 days measured on day 14; assay type: organism-based; details: in vivo, other, 96 h; how it was run: as §1
Staphylococcus aureus [5] = assay: Inhibition of virulence-related genes expression in methicillin-resistant Staphylococcus aureus ATCC 33591 assessed as reduction in aur expression at 4 to 16 uM by qPCR analysis relative to control; assay type: functional, organism-based
How it was run: (§4)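 Total RNA from 2×10⁸ CFU treated MRSA by liquid-nitrogen freeze-thaw and TRIzol; qPCR relative to gyrB endogenous control; three experiments, triplicate wells.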

Staphylococcus aureus [6] = assay: Inhibition of Staphylococcus aureus NCTC8325 with delta clpP assessed as reduction in bacteria-induced hemolysis of sheep erythrocytes by measuring hemoglobin release at 0.5 to 64 uM; assay type: functional, organism-based
How it was run: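 S. aureus NCTC8325 ΔclpP grown in MHB from OD600 0.05 to ~0.6 at 37 °C, then 8 h with serially diluted inhibitor or DMSO. Culture supernatant mixed 1:1 with 5% sheep erythrocytes, centrifuged 1,500 rpm for 15 min, hemoglobin at 545 nm. Thrice, triplicate tubes.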

[7] = biological target: T1, ATP-dependent Clp protease proteolytic subunit (Staphylococcus aureus (strain NCTC 8325)) (UniProt Q2G036); assay: Inhibition of N-terminal His6-sumo-tagged full length Staphylococcus aureus ClpP expressed in Escherichia coli […] (DE3) assessed as Kinact/Ki ratio […] and measured after 1 hr by fluorescence based assay
T1 sequence (whole entry): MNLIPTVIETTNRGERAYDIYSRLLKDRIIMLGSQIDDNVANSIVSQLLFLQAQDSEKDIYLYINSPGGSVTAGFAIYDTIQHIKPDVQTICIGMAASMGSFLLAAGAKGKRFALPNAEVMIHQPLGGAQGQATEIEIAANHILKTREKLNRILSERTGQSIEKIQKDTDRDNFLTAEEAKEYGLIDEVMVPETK

[8] = Toxicity in BALB/c mouse model of skin abscess infected with methicillin-resistant Staphylococcus aureus ATCC 33591 assessed as increase in direct bilirubin levels at 1.5 to 3 mg/kg injected into shaved area of skin once daily for 4 days; assay type: organism-based; details: in vivo, other, 96 h; how it was run: as §1
[9] = Inhibition of Pseudomonas aeruginosa ClpP1 expressed in Escherichia coli […] pre-incubated for 10 mins before Suc-LY- AMC addition and measured after 1 hr by fluorescence based assay relative to control
How it was run: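 PaClpP1 (0.5 μM monomer) in 25 mM Tris-Cl pH 7.5, 150 mM NaCl. Preincubated 10 min at RT with inhibitor, two-fold dilutions over 8 steps from 50 μM. Then 50 μM Suc-LY-AMC, 380/440 nm for 1 h at 37 °C, slopes normalized to DMSO. Thrice, triplicate wells.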

[10] = Cytotoxicity in human HepG2 cells assessed as reduction in cell viability incubated for 24 hrs by MTT assay; assay type: cell-based
How it was run: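 MTT assay. HeLa (3×10^3 cells) or HepG2 (4×10^3 cells) seeded in DMEM and grown 24 h, then given compound for a further 24 h. Absorbance read at 570 nm against DMSO wells. GI50 from dose-response fit; three experiments, triplicate wells.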

Staphylococcus aureus [11] = assay: Inhibition of virulence-related genes expression in methicillin-resistant Staphylococcus aureus ATCC 33591 assessed as reduction in RNAIII effector, expression at 16 uM by qPCR analysis relative to control; assay type: functional; how it was run: as §4
Staphylococcus aureus [12] = assay: as §2, with “skin inflammation” for “spleen histopathological changes”; assay type: functional, organism-based; how it was run: as §3
[13] = biological target: T1, ATP-dependent Clp protease proteolytic subunit (Staphylococcus aureus (strain NCTC 8325)); assay: (§5) Inhibition of N-terminal His6-sumo-tagged full length Staphylococcus aureus ClpP expressed in Escherichia coli […] pre-incubated for 10 mins before Suc-LY-AMC addition and measured after 1 hr by fluorescence based assay
How it was run: (§6)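 SaClpP (1 μM monomer) in 100 mM Hepes pH 7.0, 100 mM NaCl. Preincubated 10 min at RT with inhibitor, two-fold dilutions over 8 steps from 100 μM. Suc-LY-AMC at 200 μM, 380/440 nm recorded for 1 h at 37 °C, slopes normalized to DMSO. For kinact/Ki, inhibitor premixed with substrate and reaction started by enzyme, fitted by least squares. Thrice, triplicate wells.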

[14] = biological target: T2, ATP-dependent Clp protease proteolytic subunit (Staphylococcus aureus (strain NCTC 8325), UniProt Q2G036); assay: as §5; how it was run: as §6
T2 sequence (Q2G036 whole entry): T1 sequence (whole entry)

[15] = biological target: T1, ATP-dependent Clp protease proteolytic subunit (Staphylococcus aureus (strain NCTC 8325)); assay: Induction of thermal stabilization of ClpP in methicillin-resistant Staphylococcus aureus ATCC 33591 assessed as protein stability up to 83 degC pre-incubated for 2 hrs by CETSA method
How it was run: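 MRSA grown at 37 °C in TSB with DMSO or 100 µM compound 2 h; cells in TE buffer (~4×10⁹ CFU/mL), lysostaphin 37 °C 30 min; supernatant heated 5 min at set temperatures, 3 min RT, ice, spun 20,000 g 20 min; soluble ClpP by western blot with polyclonal anti-ClpP.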

[16] = biological target: T1, ATP-dependent Clp protease proteolytic subunit (Staphylococcus aureus (strain NCTC 8325)); assay: Inhibition of ClpP in Staphylococcus aureus NCTC8325 with complemented deltaclpP/pYJ335::clpP (deltaclpP+) assessed as reduction in bacteria-induced hemolysis of sheep erythrocytes by measuring hemoglobin release incubated for 15 mins
How it was run: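 S. aureus strains grown overnight in MHB, diluted to OD600 0.05, then grown at 37 °C to OD600 ~0.6. Serially diluted inhibitor or DMSO added for 8 h more growth. Supernatant mixed 1:1 with 5% sheep erythrocytes, spun 1,500 rpm for 15 min, hemoglobin read at 545 nm. EC50 by nonlinear fit; thrice, triplicate tubes.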

Staphylococcus aureus [17] = assay: Inhibition of virulence-related genes expression in methicillin-resistant Staphylococcus aureus ATCC 33591 assessed as reduction in psm expression at 4 to 16 uM by qPCR analysis relative to control; assay type: functional, organism-based; how it was run: as §4

With `CC(C)C[C@H](NC(=O)[C@H](Cc1c[nH]c2ccccc12)NC(=O)c1cc(Cl)ccc1Cl)B(O)O` the Activity [1] was “Non-Toxic”, the Activity [2] was “Non-Toxic” and the Activity (Staphylococcus aureus [3]) was “Active”. For the same compound, the Activity [4] was “Non-Toxic”, the inhibition (Staphylococcus aureus [5]) was “Active” and the inhibition (Staphylococcus aureus [6]) was “inactive”. For the same compound, the Ratio [7] was 16.7 ×10² /s.M, the Activity [8] was “Toxic” and the IC50 [9] was 3 to 25 µM. The GI50 at 24 h [10] was 83.4 µM, the “fold change (FC)” value (Staphylococcus aureus [11]) was over 10 and the Activity (Staphylococcus aureus [12]) was “Active”. The inhibition [13] was “Dose-dependent effect”, the IC50 [14] was 0.9 µM and the Activity [15] was “Active”. The inhibition [16] was “Dose-dependent effect” and the inhibition (Staphylococcus aureus [17]) was “Active”.
